Screening data: PubChem, several laboratories
Sampled rows, rich in hits. Any-hit rate of the full collection: about 2.5%.
Arrestin-AP2 inh: inhibitors of human beta-arrestin and AP2 interaction | FITC-arrestin peptide / GST-AP2 beads, flow cytometry; AP2 beta2 appendage carries R879A mutation | inhibition, % at 10 µM | 340,000 compounds, 0.31% hits;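 active = inhibition above a set limit, near 3 SD of compounds lacking own fluorescence, cut at about 54% in these data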
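Assay system: GST-AP2 R879A bound to glutathione beads, E. coli-expressed; Medium: PBS with 0.05% Tween 20 and 0.1% BSA; Also added: fluorescein-tagged arrestin peptide at 50 nM final; Timing: 12 min plus 1 h, RT; Measured by: flow cytometry, FL1 (488/535 nm); Evaluation: percent drop in bead-associated FITC signal.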
UHRF1 MBD2 ctr: human UHRF1 methylated DNA binding inhibitors. Q96T88. UHRF1 binding to methylated oligo, TR-FRET. inhibition, % at 4.4 µM. 370,000 compounds, 0.75% hits. AID 687016; in the data active = inhibition above about 21%;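 note: UHRF1 SRA domain binding a hemimethylated CpG hairpin DNA probe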
MBD2 DNA inh: MBD2-methylated oligo binding inhibition; inhibition, % at 4.4 µM; 370,000 compounds, 0.31% hits; Q9UBB5; TR-FRET, MBD2 binding to methylated oligonucleotide; in the data active = inhibition above about 13%
Rin1-Abl PPI inh: inhibitors of human Rin1-Abl protein interaction. AID 588664. P00519+Q13671. inhibition, % at 7.35 µM. TR-FRET Rin1/Abl binding, biochemical. 360,000 compounds, 0.4% hits; in the data active = inhibition above about 5%, passing the limit was not always enough
B2AR ag: activates human beta-2 adrenergic receptor causing internalization; Am2.2-beta2AR cells, FAP receptor internalization, flow cytometry; response, % (test concentration not listed); P07550; 340,000 compounds, 0.43% hits;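 active = response above a set limit, near 3 SD of response in nonfluorescent compounds, cut at about 42% in these data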
Target sequence (P07550 whole entry, looked up): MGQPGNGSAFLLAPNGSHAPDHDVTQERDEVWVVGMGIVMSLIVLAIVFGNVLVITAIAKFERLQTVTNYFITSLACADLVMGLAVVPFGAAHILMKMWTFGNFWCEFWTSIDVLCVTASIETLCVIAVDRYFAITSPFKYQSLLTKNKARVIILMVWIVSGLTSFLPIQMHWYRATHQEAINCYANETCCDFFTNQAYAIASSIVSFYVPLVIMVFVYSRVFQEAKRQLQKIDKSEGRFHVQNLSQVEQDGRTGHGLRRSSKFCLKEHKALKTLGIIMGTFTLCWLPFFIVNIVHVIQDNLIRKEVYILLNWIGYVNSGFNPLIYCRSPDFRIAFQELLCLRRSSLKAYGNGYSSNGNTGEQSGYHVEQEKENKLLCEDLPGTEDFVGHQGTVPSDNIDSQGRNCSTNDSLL
ABHD5-PLIN5 inh: inhibitors of human ABHD5-perilipin-5 interaction; inhibition, % at 4 µM; Q00G26+Q8WTS1; Split G. princeps luciferase complementation, luminescence, 4 h; AID 602281; 360,000 compounds, 0.78% hits;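 active = inhibition above the mean inhibition across every tested compound plus 3 SD, cut at about 22% in these data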
B2AR ag CP1: activates human beta-2 adrenergic receptor; percent response (surface receptor), % at 10 µM; Am2.2-beta2AR cells, FAP surface receptor, flow cytometry; active compounds read low; shares compounds with B2AR ag; AID 540358; 1,100 compounds, 25% hits;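 active = surface receptor percent response at or below 58%, roughly 3 SD from nonfluorescent compounds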
B2AR FAP counter: counter-screen for beta-2AR agonists: fluorescence in Am2.2 cells; FAP fluorogen flow cytometry, fluorescence counterscreen; active compounds read low; AID 588765; shares compounds with B2AR ag; calls only at 10 µM; 1,100 tested, under 10 active;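 active = percent response below a set limit in fluorescence channel 1 and below 50% in channel 8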
Hits are given with their value; 0 = inactive; - = no result shown; ! = a repeat was not active.

SMILES | Arrestin-AP2 inh | UHRF1 MBD2 ctr | MBD2 DNA inh | Rin1-Abl PPI inh | B2AR ag | ABHD5-PLIN5 inh | B2AR ag CP1 | B2AR FAP counter
Clc1ccc(N=NN2CCOCC2)cc1 | 0 | 0 | 0 | 0 | 0 | 0 | - | -
COc1ccc([C@H]2/C=C\CN(C(=O)c3ccccc3)[C@@H](C)C(=O)N2Cc2ccc(F)cc2)cc1 | 0 | 0 | 0 | 0 | 0 | 0 | 0 | 0
CCOC(=O)C1=C(COC(=O)c2cccs2)NC(=O)NC1C (centres undefined) | 0 | 0 | 0 | 0 | 0 | 0 | - | -
Cc1[nH]c2ccccc2c1CC#N | 0 | 0 | 0 | 0 | 0 | 0 | - | -
O=C(NCc1ccc2c(c1)OCO2)c1ccc(Cl)nc1 | 0 | 0 | 0 | 0 | 0 | 0 | - | -
Cc1cccc(CCNC(=O)c2ccc(Sc3ccccc3Cl)c([N+](=O)[O-])c2)c1 | - | 0 | 0 | - | - | - | - | -
C=C(C(=O)c1ccccc1)C(c1ccccc1)C(C)C(=O)c1ccccc1 (centres undefined) | 0 | 0 | 0 | 0 | 0 | 0 | - | -
CCOc1ccccc1CNC(=O)C1CCN(c2nnc(C)c3c(C)n(-c4ccc(C)cc4)nc23)CC1 | 0 | 0 | 0 | 0 | 53 | 0 | 24 | 0
CCCCn1c(N)c(N(CC)C(=O)c2ccc3c(c2)S(=O)(=O)c2ccccc2C3=O)c(=O)[nH]c1=O | 0 | 0 | 0 | 0 | 55 | 0 | 0 | 0
O=C(CCn1c(=O)[nH]c2ccsc2c1=O)N1CCc2ccccc2C1 | 0 | 0 | 0 | 0 | 0 | 0 | 0 | 0
CC1=NN(C(N)=S)C(=O)C1N=Nc1ccc(F)cc1 (centres undefined) | 0 | 0 | 0 | 0 | 0 | 0 | 49 | 0
CCCC/C=C1/[C@@H](c2ccc(Cl)cc2)N(Cc2ccc3c(c2)OCO3)C2=N[C@@H](c3ccccc3)CC(=O)N21 | - | 0 | 0 | - | - | - | - | -
CCc1ccc(C(=O)N2CCN(c3ccc(NC(=O)c4ccco4)cc3)CC2)cc1 | 0 | 0 | 0 | 0 | 0 | 0 | 0 | 0
CC(C)CN1C(=O)C[C@@]2(C(=O)N(C)c3ccc(NC(=O)C(C)(C)C)cc32)C1c1ccccc1 (some centres undefined) | - | 0 | 0 | - | - | - | - | -
CSc1ccc2c(c1)C(N1CCN(C)CC1)Cc1ccccc1S2 (centres undefined) | 0 | 0 | 0 | 0 | 61! | 0 | 0 | 0
C=CCn1c(CCNC(=O)c2cccs2)nnc1SCC(=O)c1cccc([N+](=O)[O-])c1 | 0 | 0 | 0 | 0 | 106 | 0 | 9.3 | 0
Fc1ccc(Sc2nc(-c3ccccc3)nnc2C(F)(F)F)cc1 | 0 | 0 | 0 | 0 | 44 | 0 | 21 | 0
Cc1ccc(Sc2ncccc2C(=O)NCC(c2ccc(F)cc2)N2CCOCC2)c(C)c1 (centres undefined) | 0 | 0 | 0 | 0 | 47 | 0 | 0 | 0
CC(OC(=O)c1ccc(NS(=O)(=O)c2cccs2)cc1)C(=O)N(C)C1CCCCC1 (centres undefined) | 0 | 0 | 0 | 0 | 0 | 0 | - | -
Cc1c2ccncc2cc2c1[nH]c1ccccc12 | 0 | 0 | 0 | 0 | 0 | 0 | - | -
C=CCn1c(CCNC(=O)c2cccs2)nnc1SCC(=O)c1ccc(Cl)cc1 | 0 | 0 | 0 | 0 | 90 | 0 | 31 | 0
Cc1ccccc1/C=C/C(=O)c1ccc([N+](=O)[O-])o1 | - | 0 | 0 | - | - | - | - | -
CCCCCCCCCCOC(=O)Cn1c(COc2cccc(C)c2)[n+](C)c2ccccc21 | 0 | 0 | 0 | 0 | 0 | 0 | 0 | 0
C=CCn1c(CCNC(=O)c2cccs2)nnc1SCC(=O)Nc1cccc(Cl)c1C | 0 | 0 | 0 | 0 | 60 | 0 | 0 | 0
CC1CN(Cc2c(O)ccc3c(=O)c(-c4ccccc4)coc23)CC(C)O1 (centres undefined) | 0 | 0 | 0 | 0 | 0 | 0 | - | -
SMILES | Arrestin-AP2 inh | UHRF1 MBD2 ctr | MBD2 DNA inh | Rin1-Abl PPI inh | B2AR ag | ABHD5-PLIN5 inh | B2AR ag CP1 | B2AR FAP counter
CCSc1nc(-c2ccc(OC)cc2)cc(-c2ccccc2)c1C#N | 0 | 0 | 0 | 0 | 0 | 0 | - | -
COc1ccc(CNC(=O)CCCCCNc2nc(=S)[nH]c3ccccc23)cc1 | 0 | 0 | 0 | 0 | 129 | 0 | 26 | 0
COc1ccc(/C=C2\CCCCC2=O)cc1 | 0 | 0 | 0 | 0 | 0 | 0 | - | -
Cc1ccc(S(=O)(=O)Nc2cccc3cccnc23)cc1 | 0 | 0 | 0 | 0 | 45 | 0 | 0 | 0
O=C(Nc1ccc(Br)cc1)c1cccc(S(=O)(=O)Nc2cnc3ccccc3c2)c1 | 0 | 0 | 0 | 0 | 47 | 0 | 0 | 0
Cc1ccc(Cn2nnc3c(=O)[nH]c(C4CCN(C(=O)Cc5cccs5)CC4)nc32)cc1 | 0 | 0 | 0 | 0 | 0 | 0 | - | -
CCOc1ccc(NC(=O)c2sc3nc(C)nc(N4CCOCC4)c3c2C)cc1 | 0 | 0 | 0 | 0 | 69 | 0 | 0 | 0
COc1ccc(Cn2c(SCc3cc(C)ccc3C)nc3cc(OC)c(OC)cc3c2=N)cc1 | 0 | 0 | 0 | 0 | 43 | 0 | 20 | 0
COc1ccccc1OCCCC(=O)Nc1nccs1 | 0 | 0 | 0 | 0 | 76 | 0 | 0 | 0
O=C1CCCN1CC1CCN(Cc2nc(CC3CC3)no2)CC1 | 0 | 0 | 0 | 0 | 0 | 0 | - | -
COc1ccc(C)cc1S(=O)(=O)N(C)CC(=O)N1CCN(c2ccccc2)CC1 | 0 | 0 | 0 | 0 | 0 | 0 | 0 | 0
O=S1(=O)c2ccc(Br)cc2OC[C@@H](Cc2ccccc2)N1Cc1cn(CC2CCCCC2)nn1 | - | 0 | 0 | - | - | - | - | -
CCOc1ccc(-c2nn[nH]n2)cc1 | 0 | 0 | 0 | 0 | 0 | 0 | - | -
O=S1(=O)c2ccc(Br)cc2OC[C@@H](Cc2ccccc2)N1Cc1cn(Cc2ccc(C(F)(F)F)cc2)nn1 | - | 0 | 0 | - | - | - | - | -
CCc1ccccc1-c1cc(C(=O)OC)c2n(c1=O)CCC2 | - | 0 | 0 | - | - | - | - | -
COc1ccccc1C(CCNCc1ccc(N(C)C)cc1)c1ccc(OC(C)C)cc1 (centres undefined) | 0 | 0 | 0 | 0 | 65 | 0 | 0 | 0
N#CCCN(CCC#N)S(=O)(=O)c1ccc(C(=O)Nc2nc(-c3ccccc3)c(C(=O)c3ccccc3)s2)cc1 | 0 | 0 | 0 | 0 | 0 | 0 | - | -
CCCOc1ccc(/C=C/c2[nH]c(=O)[nH]c(=O)c2[N+](=O)[O-])cc1OCC | 0 | 0 | 0 | 0 | 0 | 0 | - | -
Cn1c(SC2=CS(=O)(=O)c3ccccc32)nc2ccccc21 | 0 | 0 | 0 | 0 | 74 | 0 | 0 | 0
Cc1ccc(F)cc1NC(=O)COC(=O)c1ccc2ncsc2c1 | 0 | 0 | 0 | 0 | 0 | 0 | - | -
CCOC(=O)[C@@]12CN(C(=O)OC(C)(C)C)CC=C1N(Cc1ccc(OC)cc1)C(=O)[C@H]2CC(=O)NCc1cccs1 | - | 0 | 0 | - | - | - | - | -
